Assays:
[1] = molecular target: T1, C-C chemokine receptor type 2 (Homo sapiens, UniProt P41597); assay: Displacement of [125I]MCP1 from human CCR2 expressed in monocytes; type: cell-based
How it was run: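 Human CCR2 binding was read as inhibition of 125I-MCP-1 binding to monocyte cells stably transfected with CCR2. The assay was run in the presence of 0.5% BSA, using membranes of these cells.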
Target sequence in this assay (P41597 whole entry): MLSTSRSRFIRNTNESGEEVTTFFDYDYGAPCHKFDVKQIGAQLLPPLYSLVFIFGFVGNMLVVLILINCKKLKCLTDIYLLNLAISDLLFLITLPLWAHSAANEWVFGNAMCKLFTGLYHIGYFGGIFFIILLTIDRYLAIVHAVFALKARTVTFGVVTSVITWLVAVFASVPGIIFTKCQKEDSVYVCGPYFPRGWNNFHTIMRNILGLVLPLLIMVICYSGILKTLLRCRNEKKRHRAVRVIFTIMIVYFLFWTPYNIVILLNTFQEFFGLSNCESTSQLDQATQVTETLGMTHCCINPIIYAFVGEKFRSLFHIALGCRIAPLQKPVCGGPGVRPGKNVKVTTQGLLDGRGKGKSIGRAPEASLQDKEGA

[2] = Clearance in Sprague-Dawley rat; type: ADME, organism-based; conditions: in vivo
[3] = Tmax in Beagle dog; type: ADME, organism-based, Canis lupus familiaris; conditions: in vivo
[4] = molecular target: T2, C-C chemokine receptor type 1 (Homo sapiens) (UniProt P32246); assay: Inhibition of CCR1 at 1uM
T2 sequence (whole entry): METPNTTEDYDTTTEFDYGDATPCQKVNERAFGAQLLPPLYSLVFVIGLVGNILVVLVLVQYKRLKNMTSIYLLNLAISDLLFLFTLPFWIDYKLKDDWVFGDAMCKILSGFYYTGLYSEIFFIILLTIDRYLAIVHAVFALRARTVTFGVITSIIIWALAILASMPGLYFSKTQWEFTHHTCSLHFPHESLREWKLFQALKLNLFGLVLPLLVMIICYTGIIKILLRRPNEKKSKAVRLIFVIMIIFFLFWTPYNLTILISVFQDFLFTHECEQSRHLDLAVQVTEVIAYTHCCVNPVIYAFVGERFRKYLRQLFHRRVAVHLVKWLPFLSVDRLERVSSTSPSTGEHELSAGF

[5] = molecular target: T3, C-C chemokine receptor type 3 (Homo sapiens) (UniProt P51677); assay: Inhibition of CCR3 at 1uM
T3 sequence (whole entry): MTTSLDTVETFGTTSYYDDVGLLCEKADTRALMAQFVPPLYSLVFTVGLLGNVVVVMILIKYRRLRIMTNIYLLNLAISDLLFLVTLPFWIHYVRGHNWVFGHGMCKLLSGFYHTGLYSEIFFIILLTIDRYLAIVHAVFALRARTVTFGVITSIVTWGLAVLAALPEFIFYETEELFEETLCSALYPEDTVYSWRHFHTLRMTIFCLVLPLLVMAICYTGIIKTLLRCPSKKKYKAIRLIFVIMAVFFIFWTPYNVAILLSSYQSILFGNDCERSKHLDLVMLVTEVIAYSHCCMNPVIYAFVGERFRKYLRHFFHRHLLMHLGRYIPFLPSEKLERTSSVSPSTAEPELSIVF

[6] = Volume of distribution in Sprague-Dawley rat; type: ADME, organism-based; conditions: in vivo, read-out: Vdss
[7] = Bioavailability in Sprague-Dawley rat; type: ADME, organism-based; conditions: in vivo
[8] = Tmax in Sprague-Dawley rat; type: ADME, organism-based; conditions: in vivo
[9] = molecular target: T4, C-C chemokine receptor type 4 (Homo sapiens) (UniProt P51679); assay: Inhibition of CCR4 at 1uM
T4 sequence (whole entry): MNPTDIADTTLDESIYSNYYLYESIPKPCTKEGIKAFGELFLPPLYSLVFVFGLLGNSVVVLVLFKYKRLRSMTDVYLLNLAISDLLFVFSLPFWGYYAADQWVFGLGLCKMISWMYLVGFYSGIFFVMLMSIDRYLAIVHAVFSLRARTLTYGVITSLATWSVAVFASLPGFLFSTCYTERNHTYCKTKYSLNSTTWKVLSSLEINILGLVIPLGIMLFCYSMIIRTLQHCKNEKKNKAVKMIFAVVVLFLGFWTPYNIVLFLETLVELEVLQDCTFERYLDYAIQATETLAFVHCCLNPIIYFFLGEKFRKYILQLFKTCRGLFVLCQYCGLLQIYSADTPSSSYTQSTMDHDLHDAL

[10] = molecular target: C-X-C chemokine receptor type 4 (Homo sapiens) (UniProt P61073); assay: Inhibition of CXCR4 at 1uM
Sequence of C-X-C chemokine receptor type 4 (Homo sapiens) (P61073 whole entry): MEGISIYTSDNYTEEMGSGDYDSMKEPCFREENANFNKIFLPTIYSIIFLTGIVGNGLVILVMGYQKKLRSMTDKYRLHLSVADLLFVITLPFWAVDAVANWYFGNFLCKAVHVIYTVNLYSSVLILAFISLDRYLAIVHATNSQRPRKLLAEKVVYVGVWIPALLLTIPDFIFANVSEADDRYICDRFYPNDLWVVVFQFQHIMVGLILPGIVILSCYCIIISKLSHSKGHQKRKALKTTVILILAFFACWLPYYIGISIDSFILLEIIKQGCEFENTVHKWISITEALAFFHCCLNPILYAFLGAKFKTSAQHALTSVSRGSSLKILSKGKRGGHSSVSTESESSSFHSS

[11] = Bioavailability in Beagle dog; type: ADME, organism-based, Canis lupus familiaris; conditions: in vivo
[12] = molecular target: C-C chemokine receptor type 5 (Homo sapiens) (UniProt P51681); assay: Inhibition of CCR5 at 1uM
Sequence of C-C chemokine receptor type 5 (Homo sapiens) (P51681 whole entry, looked up): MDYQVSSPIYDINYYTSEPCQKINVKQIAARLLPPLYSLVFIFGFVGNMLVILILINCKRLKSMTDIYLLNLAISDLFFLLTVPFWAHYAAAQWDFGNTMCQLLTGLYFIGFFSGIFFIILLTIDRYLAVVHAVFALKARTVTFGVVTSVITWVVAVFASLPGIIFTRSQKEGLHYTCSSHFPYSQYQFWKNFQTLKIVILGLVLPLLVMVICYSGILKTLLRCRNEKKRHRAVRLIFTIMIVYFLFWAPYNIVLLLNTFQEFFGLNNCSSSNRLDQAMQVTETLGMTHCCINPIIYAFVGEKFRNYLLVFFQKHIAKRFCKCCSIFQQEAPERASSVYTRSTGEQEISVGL

[13] = Clearance in Beagle dog; type: ADME, organism-based, Canis lupus familiaris; conditions: in vivo
[14] = Half life in Beagle dog; type: ADME, organism-based, Canis lupus familiaris; conditions: in vivo
[15] = molecular target: Substance-P receptor (Homo sapiens) (UniProt P25103); assay: Inhibition of NK1 receptor at 1uM
Sequence of Substance-P receptor (Homo sapiens) (P25103 whole entry): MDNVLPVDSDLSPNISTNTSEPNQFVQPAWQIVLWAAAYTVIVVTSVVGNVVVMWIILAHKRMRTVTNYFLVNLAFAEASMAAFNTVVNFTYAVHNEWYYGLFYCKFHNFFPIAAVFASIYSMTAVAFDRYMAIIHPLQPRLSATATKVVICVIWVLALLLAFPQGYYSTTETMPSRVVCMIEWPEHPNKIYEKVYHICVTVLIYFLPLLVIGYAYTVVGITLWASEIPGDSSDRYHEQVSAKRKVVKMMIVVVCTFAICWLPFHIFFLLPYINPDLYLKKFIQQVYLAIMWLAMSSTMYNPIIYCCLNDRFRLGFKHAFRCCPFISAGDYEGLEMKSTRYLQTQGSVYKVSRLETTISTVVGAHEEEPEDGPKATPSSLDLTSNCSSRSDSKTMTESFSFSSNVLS

[16] = Half life in Sprague-Dawley rat; type: ADME, organism-based; conditions: in vivo
[17] = Cmax in Beagle dog; type: ADME, organism-based, Canis lupus familiaris; conditions: in vivo
[18] = Volume of distribution in Beagle dog; type: ADME, organism-based, Canis lupus familiaris; conditions: in vivo, read-out: Vdss
[19] = Cmax in Sprague-Dawley rat; type: ADME, organism-based; conditions: in vivo
[20] = molecular target: C-C chemokine receptor type 2 (Mus musculus, UniProt P51683); assay: Displacement of [125I]MCP1 from mouse CCR2 expressed in monocytes; type: cell-based
Sequence of C-C chemokine receptor type 2 (Mus musculus, UniProt P51683) (P51683 whole entry): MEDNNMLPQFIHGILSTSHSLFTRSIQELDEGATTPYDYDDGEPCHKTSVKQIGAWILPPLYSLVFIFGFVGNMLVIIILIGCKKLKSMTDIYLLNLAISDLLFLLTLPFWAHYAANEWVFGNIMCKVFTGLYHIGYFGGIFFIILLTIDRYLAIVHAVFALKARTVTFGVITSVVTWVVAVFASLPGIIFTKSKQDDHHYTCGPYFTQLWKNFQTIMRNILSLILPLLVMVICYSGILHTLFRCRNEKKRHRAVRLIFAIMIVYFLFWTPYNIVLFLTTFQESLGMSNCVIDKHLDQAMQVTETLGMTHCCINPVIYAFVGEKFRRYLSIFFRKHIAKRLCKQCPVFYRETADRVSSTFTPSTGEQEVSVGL

[21] = molecular target: T1, C-C chemokine receptor type 2; assay: Displacement of [125I]MCP-1 from human CCR2 expressed in monocytes 1 uM; type: cell-based
Target sequence in this assay (P41597 whole entry, looked up): as the sequence (P41597 whole entry) above

For `CC(=O)Nc1nc([C@@H](CCN2CCC3(C=Cc4ccccc43)CC2)C(=O)NCc2cc(C(F)(F)F)cc(C(F)(F)F)c2)cs1`, the IC50 [1] was 6.5 nM.
With `CC(C)(C)C(=O)Nc1nc(C(CCN2CCC(c3ccccc3)CC2)C(=O)NCc2cc(C(F)(F)F)cc(C(F)(F)F)c2)cs1` (stereo unspecified) the IC50 [1] was 18 nM.
`O=C(NCc1cc(C(F)(F)F)cc(C(F)(F)F)c1)[C@H](CCN1CCC(c2ccccc2)CC1)c1cscn1` gave an IC50 [1] of 229 nM.
Work on `CC(=O)Nc1nc(C(CCN2CCC(c3ccccc3)CC2)C(=O)NCc2cc(C(F)(F)F)cc(C(F)(F)F)c2)cs1` (stereo unspecified) yielded a clearance [2] of 52.5 mL/min/kg, a Tmax [3] of 0.5 h and an inhibition [4] of 66%. It also gave an inhibition [5] of 7%, a Vd [6] of 5.3 L/kg and a bioavailability [7] of 17%. The Tmax [8] was 2.2 h, the inhibition [9] was 86% and the inhibition [10] was 27%. For the same molecule, the bioavailability [11] was 1.6%, the inhibition [12] was 44% and the clearance [13] was 21.6 mL/min/kg. The IC50 [1] was 5.2 nM, the half-life [14] was 2.28 h and the inhibition [15] was 56%. For the same molecule, the half-life [16] was 1.4 h, the Cmax [17] was 18 nM and the Vd [18] was 4 L/kg. For the same molecule, the Cmax [19] was 64 nM.
In the case of `CC(C(=O)Nc1nc(C(CCN2CC[C@]3(C=Cc4ccccc43)[C@@H](C)C2)C(=O)NCc2cc(C(F)(F)F)cc(C(F)(F)F)c2)cs1)c1ccccc1` (stereo partly specified), the IC50 [1] is reported as 74 nM and the IC50 [20] is reported as 517 nM.
In the case of `Nc1nc([C@H](CCN2CCC(c3ccccc3)CC2)C(=O)NCc2cc(C(F)(F)F)cc(C(F)(F)F)c2)cs1`, the IC50 [1] is reported as 13.3 nM.
Work on `CC(=O)Nc1nc(C(CCN2CCC3(C=Cc4ccccc43)[C@@H](C)C2)C(=O)NCc2cc(C(F)(F)F)cc(C(F)(F)F)c2)cs1` (stereo partly specified) yielded an IC50 [1] of 3 nM.
For `O=CNc1nc(C(CCN2CCC(c3ccccc3)CC2)C(=O)NCc2cc(C(F)(F)F)cc(C(F)(F)F)c2)cs1` (stereo unspecified), the IC50 [1] was 4 nM.
`CC(=O)Nc1nc([C@H](CCN2CCC3(C=Cc4ccccc43)CC2)C(=O)NCc2cc(C(F)(F)F)cc(C(F)(F)F)c2)cs1` gave an IC50 [1] of 1.4 nM.
Work on `CC(=O)Nc1nc([C@@H](CCN2CCC(c3ccccc3)CC2)C(=O)NCc2cc(C(F)(F)F)cc(C(F)(F)F)c2)cs1` yielded an IC50 [1] of 42 nM.
`CC(=O)Nc1nc(C(CCN2CCN(c3ccc(F)cc3)CC2)C(=O)NCc2cc(C(F)(F)F)cc(C(F)(F)F)c2)cs1` (stereo unspecified) gave an IC50 [1] of 32.7 nM.
Work on `CNC(=O)Nc1nc([C@@H](CCN2CCC(c3ccccc3)CC2)C(=O)NCc2cc(C(F)(F)F)cc(C(F)(F)F)c2)cs1` yielded an IC50 [1] of 30 nM.
With `C[C@H]1CN(CCC(C(=O)NCc2cc(C(F)(F)F)cc(C(F)(F)F)c2)c2csc(NC(=O)Cc3ccccn3)n2)CC[C@]12C=Cc1ccccc12` (stereo partly specified) the IC50 [1] was 13 nM and the IC50 [20] was 79 nM.
For `C[C@H]1CN(CCC(C(=O)NCc2cc(C(F)(F)F)cc(C(F)(F)F)c2)c2csc(NC(=O)Cc3cccs3)n2)CC[C@]12C=Cc1ccccc12` (stereo partly specified), the IC50 [1] was 23 nM and the IC50 [20] was 81 nM.
`CC(=O)Nc1nc(C(CCN2CCC(c3ccc(F)cc3)CC2)C(=O)NCc2cc(C(F)(F)F)cc(C(F)(F)F)c2)cs1` (stereo unspecified) gave an IC50 [1] of 1.8 nM.
Work on `CS(=O)(=O)Nc1nc(C(CCN2CCC(c3ccccc3)CC2)C(=O)NCc2cc(C(F)(F)F)cc(C(F)(F)F)c2)cs1` (stereo unspecified) yielded an IC50 [1] of 36 nM.
Work on `Nc1nc(C(CCN2CCC(c3ccc(F)cc3)CC2)C(=O)NCc2cc(C(F)(F)F)cc(C(F)(F)F)c2)cs1` (stereo unspecified) yielded an IC50 [1] of 9.1 nM.
`Nc1nc(C(CCN2CCC3(C=Cc4ccccc43)CC2)C(=O)NCc2cc(C(F)(F)F)cc(C(F)(F)F)c2)cs1` (stereo unspecified) gave an IC50 [1] of 7.3 nM.
For `CC(=O)Nc1nc(C(CCN2CCCCC2)C(=O)NCc2cc(C(F)(F)F)cc(C(F)(F)F)c2)cs1` (stereo unspecified), the IC50 [1] was 13 nM.
`C[C@H]1CN(CCC(C(=O)NCc2cc(C(F)(F)F)cc(C(F)(F)F)c2)c2csc(NC(=O)C3Cc4ccccc43)n2)CC[C@]12C=Cc1ccccc12` (stereo partly specified) showed an IC50 [1] of 36 nM and an IC50 [20] of 111 nM.
`COC(=O)Nc1nc([C@H](CCN2CCC(c3ccccc3)CC2)C(=O)NCc2cc(C(F)(F)F)cc(C(F)(F)F)c2)cs1` showed an IC50 [1] of 3.5 nM.
For `CC(=O)Nc1nc(C(CCN2CCC3(C=Cc4ccccc43)CC2)C(=O)NCc2cc(C(F)(F)F)cc(C(F)(F)F)c2)cs1` (stereo unspecified), the IC50 [1] was 1.7 nM.
In the case of `COC(=O)Nc1nc([C@@H](CCN2CCC(c3ccccc3)CC2)C(=O)NCc2cc(C(F)(F)F)cc(C(F)(F)F)c2)cs1`, the inhibition [21] is reported as 85%.
`Nc1nc(C(CCN2CCCCC2)C(=O)NCc2cc(C(F)(F)F)cc(C(F)(F)F)c2)cs1` (stereo unspecified) showed an inhibition [21] of 75%.

Source: ChEMBL document CHEMBL1143782, “Alpha-aminothiazole-gamma-aminobutanoic amides as potent, small molecule CCR2 receptor antagonists” (Bioorg Med Chem Lett, 2007)
